Source: ChEMBL document CHEMBL1123831, “17-Heteroaroyl esters of corticosteroids. 2. 11 beta-Hydroxy series” (1987)

Experiments:
[1] = species: Mus musculus; test: Anti-inflammatory potency was measured in mice at 5 hours by modification of the Tonelli croton oil ear assay; assay type: functional
Method in brief: (§1)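 Topical dosing in mice. Compounds at 10^-4% to 10^-6% (w/v) were dissolved in 0.6–0.7% croton oil, in a vehicle of pyridine/water/diethyl ether 20:5:74 (v/v). 10 µL was applied to the inner aspect of both pinnae daily for 5 days. Animals were killed 5 h after the last dose, and 6-mm ear punch biopsies were weighed. Potency was calculated relative to betamethasone 17-valerate from the mean left-plus-right ear punch weights.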

[2] = species: Mus musculus; test: Anti-inflammatory potency was measured in mice by modification of the croton oil ear assay; design: reference not given here
[3] = species: Mus musculus; test: Anti-inflammatory potency was measured in mice at 5 hours by modification of the croton oil ear assay; assay type: functional; method in brief: as §1

CC(=O)OCC(=O)[C@@]1(OC(=O)c2ccco2)CCC2C3CCC4=CC(=O)C=CC4(C)C3C(O)CC21C (stereo partly drawn)
Potency [1]: 1.3 | Potency [2]: 0.9

CC(=O)OCC(=O)[C@@]1(OC(=O)c2ccco2)[C@@H](C)CC2C3CCC4=CC(=O)C=CC4(C)[C@@]3(F)C(O)CC21C (stereo partly drawn)
Potency [1]: 0.5 | Potency [2]: 0.2

COCC(=O)OCC(=O)[C@@]1(OC(=O)c2ccco2)[C@H](C)CC2C3CCC4=CC(=O)C=CC4(C)[C@@]3(F)C(O)CC21C (stereo partly drawn)
Potency [1]: 0.8 | Potency [2]: 3.2

C[C@@H]1C[C@H]2[C@@H]3CCC4=CC(=O)C=C[C@]4(C)[C@@]3(Cl)[C@@H](O)C[C@]2(C)[C@@]1(OC(=O)c1ccco1)C(=O)CF
Potency [1]: 1.4 | Potency [2]: 4.4

CC(=O)OCC(=O)[C@@]1(OC(=O)c2ccco2)[C@H](C)CC2C3C[C@H](F)C4=CC(=O)C=CC4(C)C3C(O)CC21C (stereo partly drawn)
Potency [1]: 2.7 | Potency [2]: 2.1

CCC(=O)OCC(=O)[C@@]1(OC(=O)c2ccco2)[C@H](C)CC2C3CCC4=CC(=O)C=CC4(C)[C@@]3(F)C(O)CC21C (stereo partly drawn)
Potency [1]: 2.1 | Potency [2]: 6.8

C[C@@H]1CC2C3CCC4=CC(=O)C=CC4(C)[C@@]3(Cl)C(O)CC2(C)[C@@]1(OC(=O)c1ccco1)C(=O)CCl (stereo partly drawn)
Potency [1]: 1 | Potency [2]: 6.1

CC(=O)OCC(=O)[C@@]1(OC(=O)c2ccco2)[C@H](C)CC2C3CCC4=CC(=O)C=CC4(C)[C@@]3(Cl)C(O)CC21C (stereo partly drawn)
Potency [1]: 1.7 | Potency [2]: 4.4

C=C1CC2C3CCC4=CC(=O)C=CC4(C)C3(Cl)C(O)CC2(C)[C@@]1(OC(=O)c1ccco1)C(=O)COC(C)=O (stereo partly drawn)
Potency [1]: 2.3 | Potency [3]: 2.2

C=C1CC2C3CCC4=CC(=O)C=CC4(C)C3C(O)CC2(C)[C@@]1(OC(=O)c1ccco1)C(=O)COC(C)=O (stereo partly drawn)
Potency [1]: 2.7 | Potency [2]: 1.2

CC(=O)OCC(=O)[C@@]1(OC(=O)c2ccc(C)s2)[C@H](C)CC2C3CCC4=CC(=O)C=CC4(C)[C@@]3(F)C(O)CC21C (stereo partly drawn)
Potency [1]: 2.4 | Potency [2]: 1.7

C=C1CC2C3CCC4=CC(=O)C=CC4(C)[C@@]3(F)C(O)CC2(C)[C@@]1(OC(=O)c1ccco1)C(=O)COC(C)=O (stereo partly drawn)
Potency [1]: 0.5 | Potency [2]: 1.1

C[C@H]1CC2C3CCC4=CC(=O)C=CC4(C)[C@@]3(F)C(O)CC2(C)[C@@]1(OC(=O)c1cccs1)C(=O)CCl (stereo partly drawn)
Potency [1]: 1.3 | Potency [2]: 2.6

CCCCC(=O)O[C@]1(C(=O)CO)[C@@H](C)C[C@H]2[C@@H]3CCC4=CC(=O)C=C[C@]4(C)[C@@]3(F)[C@@H](O)C[C@@]21C [BETAMETHASONE VALERATE]
Potency [1]: 1 | Potency [2]: 1

CC(=O)OCC(=O)[C@@]1(OC(=O)c2ccoc2)[C@H](C)CC2C3CCC4=CC(=O)C=CC4(C)[C@@]3(F)C(O)CC21C (stereo partly drawn)
Potency [1]: 2.9 | Potency [2]: 3.2

COCC(=O)OCC(=O)[C@@]1(OC(=O)c2ccco2)[C@H](C)CC2C3CCC4=CC(=O)C=CC4(C)[C@@]3(Cl)C(O)CC21C (stereo partly drawn)
Potency [2]: 4.3

C[C@@H]1CC2C3CCC4=CC(=O)C=CC4(C)[C@@]3(F)C(O)CC2(C)[C@@]1(OC(=O)c1ccoc1)C(=O)CCl (stereo partly drawn)
Potency [1]: 1 | Potency [2]: 1.2

CCC(=O)OCC(=O)[C@@]1(OC(=O)c2ccco2)[C@H](C)CC2C3CCC4=CC(=O)C=CC4(C)C3C(O)CC21C (stereo partly drawn)
Potency [1]: 1.1 | Potency [2]: 1.5

C[C@@H]1CC2C3C[C@H](F)C4=CC(=O)C=CC4(C)[C@@]3(Cl)C(O)CC2(C)[C@@]1(OC(=O)c1ccco1)C(=O)CCl (stereo partly drawn)
Potency [1]: 1.1 | Potency [2]: 5.1

CC(=O)OCC(=O)[C@@]1(OC(=O)c2ccco2)[C@H](C)CC2C3CCC4=CC(=O)C=CC4(C)[C@@]3(F)C(O)CC21C (stereo partly drawn)
Potency [1]: 1.7 | Potency [2]: 2.2

CC(=O)OCC(=O)[C@@]1(OC(=O)c2cccs2)[C@H](C)CC2C3CCC4=CC(=O)C=CC4(C)[C@@]3(F)C(O)CC21C (stereo partly drawn)
Potency [1]: 1.6 | Potency [2]: 2.9

C[C@H]1CC2C3CCC4=CC(=O)C=CC4(C)[C@@]3(F)C(O)CC2(C)[C@@]1(OC(=O)c1ccco1)C(=O)CCl (stereo partly drawn)
Potency [1]: 0.6 | Potency [2]: 0.9

CCCC(=O)OCC(=O)[C@@]1(OC(=O)c2ccco2)[C@H](C)CC2C3CCC4=CC(=O)C=CC4(C)[C@@]3(F)C(O)CC21C (stereo partly drawn)
Potency [1]: 1.1

C[C@@H]1CC2C3CCC4=CC(=O)C=CC4(C)[C@@]3(F)C(O)CC2(C)[C@@]1(OC(=O)c1ccco1)C(=O)CCl (stereo partly drawn)
Potency [1]: 1.6 | Potency [2]: 2.3

C[C@@H]1CC2C3CCC4=CC(=O)C=CC4(C)[C@@]3(Cl)C(O)CC2(C)[C@@]1(OC(=O)c1cccs1)C(=O)CCl (stereo partly drawn)
Potency [1]: 1.2 | Potency [2]: 4.5
